Measurements from ChEMBL document CHEMBL1129566 (J Med Chem, 1996).
In brackets after ≈: the same amount, converted by molar mass.

Columns and labels:
Format in all cases: functional
Staphylococcus aureus [1] = assay: In vitro minimum inhibitory concentration required to produce antibacterial activity against Staphylococcus aureus 887MSSA
Method in brief: (§1)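 Two-fold agar dilution on Mueller-Hinton agar. Overnight broth cultures diluted in fresh broth to […]; 10⁴ CFU/spot applied by inoculating apparatus onto plates with graded drug concentrations. Incubated 18 h at 37 °C; MIC taken as the lowest concentration giving complete growth inhibition.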

Enterobacter cloacae = assay: In vitro minimum inhibitory concentration required to produce antibacterial activity against Enterobacter cloacae 908SSI; method in brief: as §1
Enterococcus faecalis = assay: In vitro minimum inhibitory concentration required to produce antibacterial activity against Enterococcus faecalis ATCC 29212; method in brief: as §1
Streptococcus pneumoniae [2] = assay: Minimum inhibitory concentration for antibacterial activity against Streptococcus pneumoniae Q19 (pen s); method in brief: as §1
Staphylococcus aureus [3] = assay: In vitro minimum inhibitory concentration required to produce antibacterial activity against Staphylococcus aureus 743 MRSA; method in brief: as §1
Escherichia coli = assay: In vitro minimum inhibitory concentration required to produce antibacterial activity against Escherichia coli 25922; method in brief: as §1
Streptococcus pneumoniae [4] = assay: In vitro minimum inhibitory concentration required to produce antibacterial activity against Streptococcus pneumoniae 1/37(pen r); method in brief: as §1
Pseudomonas aeruginosa = assay: In vitro minimum inhibitory concentration required to produce antibacterial activity against Pseudomonas aeruginosa ATCC 27853; method in brief: as §1
Citrobacter freundii = assay: In vitro minimum inhibitory concentration required to produce antibacterial activity against Citrobacter freundii 902; method in brief: as §1

Nc1nc(/C(=N/O)C(=O)N[C@@H]2C(=O)N3C(C(=O)O)=C(/C=C4\CCN(c5ccc(O)cc5)C4=O)CS[C@H]23)cs1
MIC (Staphylococcus aureus [1]): 0.5 µg/mL (≈ 0.898 µM) | MIC (Enterobacter cloacae): 0.25 µg/mL (≈ 0.449 µM) | MIC (Enterococcus faecalis): 0.5 µg/mL (≈ 0.898 µM) | MIC (Streptococcus pneumoniae [2]): 0.12 µg/mL (≈ 0.216 µM) | MIC (Staphylococcus aureus [3]): 4 µg/mL (≈ 7.19 µM) | MIC (Escherichia coli): ≤ 0.06 µg/mL | MIC (Streptococcus pneumoniae [4]): 1 µg/mL (≈ 1.8 µM) | MIC (Pseudomonas aeruginosa): 4 µg/mL (≈ 7.19 µM) | MIC (Citrobacter freundii): ≤ 0.06 µg/mL

Nc1nc(/C(=N/O)C(=O)N[C@@H]2C(=O)N3C(C(=O)O)=C(/C=C4\CCN(CC5CC5)C4=O)CS[C@H]23)cs1
MIC (Staphylococcus aureus [1]): 1 µg/mL (≈ 1.93 µM) | MIC (Enterobacter cloacae): 0.25 µg/mL (≈ 0.482 µM) | MIC (Enterococcus faecalis): 1 µg/mL (≈ 1.93 µM) | MIC (Streptococcus pneumoniae [2]): 0.03 µg/mL (≈ 0.0579 µM) | MIC (Staphylococcus aureus [3]): 16 µg/mL (≈ 30.9 µM) | MIC (Escherichia coli): 0.12 µg/mL (≈ 0.231 µM) | MIC (Streptococcus pneumoniae [4]): 1 µg/mL (≈ 1.93 µM) | MIC (Pseudomonas aeruginosa): 16 µg/mL (≈ 30.9 µM) | MIC (Citrobacter freundii): 0.12 µg/mL (≈ 0.231 µM)

Nc1nc(/C(=N/O)C(=O)N[C@@H]2C(=O)N3C(C(=O)O)=C(/C=C4/CN(c5ccccc5)C4=O)CS[C@H]23)cs1
MIC (Staphylococcus aureus [1]): 0.12 µg/mL (≈ 0.228 µM) | MIC (Enterobacter cloacae): 4 µg/mL (≈ 7.6 µM) | MIC (Enterococcus faecalis): 0.5 µg/mL (≈ 0.95 µM) | MIC (Streptococcus pneumoniae [2]): 0.12 µg/mL (≈ 0.228 µM) | MIC (Staphylococcus aureus [3]): 2 µg/mL (≈ 3.8 µM) | MIC (Escherichia coli): 2 µg/mL (≈ 3.8 µM) | MIC (Streptococcus pneumoniae [4]): 2 µg/mL (≈ 3.8 µM) | MIC (Pseudomonas aeruginosa): 16 µg/mL (≈ 30.4 µM) | MIC (Citrobacter freundii): 4 µg/mL (≈ 7.6 µM)

Nc1nc(/C(=N/O)C(=O)N[C@@H]2C(=O)N3C(C(=O)O)=C(/C=C4\CCN(C5CC5)C4=O)CS[C@H]23)cs1
MIC (Staphylococcus aureus [1]): 1 µg/mL (≈ 1.98 µM) | MIC (Enterobacter cloacae): 0.12 µg/mL (≈ 0.238 µM) | MIC (Enterococcus faecalis): 1 µg/mL (≈ 1.98 µM) | MIC (Streptococcus pneumoniae [2]): 0.03 µg/mL (≈ 0.0595 µM) | MIC (Staphylococcus aureus [3]): 8 µg/mL (≈ 15.9 µM) | MIC (Escherichia coli): ≤ 0.06 µg/mL | MIC (Streptococcus pneumoniae [4]): 2 µg/mL (≈ 3.96 µM) | MIC (Pseudomonas aeruginosa): 8 µg/mL (≈ 15.9 µM) | MIC (Citrobacter freundii): 0.12 µg/mL (≈ 0.238 µM)

CC(C)CO/N=C(\C(=O)N[C@@H]1C(=O)N2C(C(=O)O)=C(/C=C3\CCN(CC(F)(F)F)C3=O)CS[C@H]12)c1csc(N)n1
MIC (Staphylococcus aureus [1]): 8 µg/mL (≈ 13.3 µM) | MIC (Enterobacter cloacae): 4 µg/mL (≈ 6.64 µM) | MIC (Enterococcus faecalis): 16 µg/mL (≈ 26.6 µM) | MIC (Streptococcus pneumoniae [2]): ≤ 0.06 µg/mL | MIC (Staphylococcus aureus [3]): 4 µg/mL (≈ 6.64 µM) | MIC (Escherichia coli): 2 µg/mL (≈ 3.32 µM) | MIC (Streptococcus pneumoniae [4]): 1 µg/mL (≈ 1.66 µM) | MIC (Pseudomonas aeruginosa): 16 µg/mL (≈ 26.6 µM) | MIC (Citrobacter freundii): 4 µg/mL (≈ 6.64 µM)

Nc1nc(/C(=N/O)C(=O)N[C@@H]2C(=O)N3C(C(=O)O)=C(/C=C4\CCN(O)C4=O)CS[C@H]23)cs1
MIC (Staphylococcus aureus [1]): 1 µg/mL (≈ 2.08 µM) | MIC (Enterobacter cloacae): 16 µg/mL (≈ 33.3 µM) | MIC (Enterococcus faecalis): 4 µg/mL (≈ 8.32 µM) | MIC (Streptococcus pneumoniae [2]): 0.06 µg/mL (≈ 0.125 µM) | MIC (Staphylococcus aureus [3]): 16 µg/mL (≈ 33.3 µM) | MIC (Escherichia coli): ≤ 0.06 µg/mL | MIC (Streptococcus pneumoniae [4]): 4 µg/mL (≈ 8.32 µM) | MIC (Pseudomonas aeruginosa): 8 µg/mL (≈ 16.6 µM) | MIC (Citrobacter freundii): 0.5 µg/mL (≈ 1.04 µM)

Cc1cc(N2CC/C(=C\C3=C(C(=O)O)N4C(=O)[C@@H](NC(=O)/C(=N\O)c5csc(N)n5)[C@H]4SC3)C2=O)no1
MIC (Staphylococcus aureus [1]): 1 µg/mL (≈ 1.83 µM) | MIC (Enterobacter cloacae): 0.5 µg/mL (≈ 0.916 µM) | MIC (Enterococcus faecalis): 0.25 µg/mL (≈ 0.458 µM) | MIC (Streptococcus pneumoniae [2]): 0.12 µg/mL (≈ 0.22 µM) | MIC (Staphylococcus aureus [3]): 8 µg/mL (≈ 14.7 µM) | MIC (Escherichia coli): 0.12 µg/mL (≈ 0.22 µM) | MIC (Streptococcus pneumoniae [4]): 2 µg/mL (≈ 3.67 µM) | MIC (Pseudomonas aeruginosa): > 32 µg/mL | MIC (Citrobacter freundii): 0.12 µg/mL (≈ 0.22 µM)

C#CCN1CC/C(=C\C2=C(C(=O)O)N3C(=O)[C@@H](NC(=O)/C(=N\O)c4csc(N)n4)[C@H]3SC2)C1=O
MIC (Staphylococcus aureus [1]): 1 µg/mL (≈ 1.99 µM) | MIC (Enterobacter cloacae): 1 µg/mL (≈ 1.99 µM) | MIC (Enterococcus faecalis): 1 µg/mL (≈ 1.99 µM) | MIC (Streptococcus pneumoniae [2]): ≤ 0.06 µg/mL | MIC (Staphylococcus aureus [3]): 4 µg/mL (≈ 7.96 µM) | MIC (Escherichia coli): ≤ 0.06 µg/mL | MIC (Streptococcus pneumoniae [4]): 2 µg/mL (≈ 3.98 µM) | MIC (Pseudomonas aeruginosa): 8 µg/mL (≈ 15.9 µM) | MIC (Citrobacter freundii): 0.12 µg/mL (≈ 0.239 µM)

Nc1nc(/C(=N/O)C(=O)N[C@@H]2C(=O)N3C(C(=O)O)=C(/C=C4\CN(c5ccccc5)C4=O)CS[C@H]23)cs1
MIC (Staphylococcus aureus [1]): 0.5 µg/mL (≈ 0.95 µM) | MIC (Enterobacter cloacae): 2 µg/mL (≈ 3.8 µM) | MIC (Enterococcus faecalis): 0.25 µg/mL (≈ 0.475 µM) | MIC (Streptococcus pneumoniae [2]): 0.5 µg/mL (≈ 0.95 µM) | MIC (Staphylococcus aureus [3]): 8 µg/mL (≈ 15.2 µM) | MIC (Escherichia coli): 1 µg/mL (≈ 1.9 µM) | MIC (Streptococcus pneumoniae [4]): 4 µg/mL (≈ 7.6 µM) | MIC (Pseudomonas aeruginosa): 16 µg/mL (≈ 30.4 µM) | MIC (Citrobacter freundii): 1 µg/mL (≈ 1.9 µM)

COc1cccc(CN2CC/C(=C\C3=C(C(=O)O)N4C(=O)[C@@H](NC(=O)/C(=N\O)c5csc(N)n5)[C@H]4SC3)C2=O)c1
MIC (Staphylococcus aureus [1]): 1 µg/mL (≈ 1.71 µM) | MIC (Enterobacter cloacae): 4 µg/mL (≈ 6.84 µM) | MIC (Enterococcus faecalis): 1 µg/mL (≈ 1.71 µM) | MIC (Streptococcus pneumoniae [2]): ≤ 0.06 µg/mL | MIC (Staphylococcus aureus [3]): 8 µg/mL (≈ 13.7 µM) | MIC (Escherichia coli): 2 µg/mL (≈ 3.42 µM) | MIC (Streptococcus pneumoniae [4]): 1 µg/mL (≈ 1.71 µM) | MIC (Pseudomonas aeruginosa): > 32 µg/mL | MIC (Citrobacter freundii): 2 µg/mL (≈ 3.42 µM)

CO/N=C(\C(=O)N[C@@H]1C(=O)N2C(C(=O)O)=C(/C=C3\CCN(CC(F)(F)F)C3=O)CS[C@H]12)c1csc(N)n1
MIC (Staphylococcus aureus [1]): 8 µg/mL (≈ 14.3 µM) | MIC (Enterobacter cloacae): 1 µg/mL (≈ 1.78 µM) | MIC (Enterococcus faecalis): > 32 µg/mL | MIC (Streptococcus pneumoniae [2]): ≤ 0.03 µg/mL | MIC (Staphylococcus aureus [3]): 8 µg/mL (≈ 14.3 µM) | MIC (Escherichia coli): 0.25 µg/mL (≈ 0.446 µM) | MIC (Streptococcus pneumoniae [4]): 0.5 µg/mL (≈ 0.892 µM) | MIC (Pseudomonas aeruginosa): 8 µg/mL (≈ 14.3 µM) | MIC (Citrobacter freundii): 0.25 µg/mL (≈ 0.446 µM)
